Here are results for 29 compounds from ChEMBL document CHEMBL3097988, “Synthesis and characterization of new N-(4-(4-chloro-1H-imidazol-1-yl)-3-methoxyphenyl)amide/sulfonamide derivatives as possible antimicrobial and antitubercular agents” (2014).

≈ marks a conversion by molar mass, not a printed value.

This assay relates to Mycobacterium tuberculosis. The assay can be described thus: Antimicrobial activity against multi drug-resistant Mycobacterium tuberculosis after 7 days by resazurin assay. The note with it: 168 h. The class given is functional. An outline of the steps:
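Resazurin microtitre assay. Cultures were grown in Middlebrook 7H9 with 10% OADC and added to fresh medium in 96-well plates. Test compounds came from 2 mg/mL DMF stocks, with DMF-only controls. Plates were incubated 7 days at 37 °C, then resazurin was added and read after 1 h at 37 °C. MIC was the lowest concentration preventing the blue-to-pink change.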
The compound `COc1cc(NS(=O)(=O)C2(c3ccc(Cl)cc3)CC2)ccc1-n1cnc(Cl)c1` yielded an MIC of more than 50 µg/mL.

`COc1cc(NS(=O)(=O)c2ccccc2)ccc1-n1cnc(Cl)c1` showed an MIC of 25 µg/mL (≈ 68.7 µM).

With `COc1ccc(S(=O)(=O)Nc2ccc(-n3cnc(Cl)c3)c(OC)c2)cc1OC`, the MIC was more than 50 µg/mL.

In the case of `COc1cc(NS(=O)(=O)c2ccc([N+](=O)[O-])cc2)ccc1-n1cnc(Cl)c1`, the minimal inhibitory concentration (MIC) was determined as 6.25 µg/mL (≈ 15.3 µM).

For the compound `COc1cc(NS(=O)(=O)c2cccc(C(C)C#N)c2)ccc1-n1cnc(Cl)c1` (centres undefined), the MIC amounted to 25 µg/mL (≈ 60 µM).

Turning to `COc1cc(NC(=O)c2ccccc2)ccc1-n1cnc(Cl)c1`, the MIC is 25 µg/mL (≈ 76.3 µM).

As for `COc1cc(NC(=O)c2ccc([N+](=O)[O-])cc2)ccc1-n1cnc(Cl)c1`, the minimum inhibitory concentration (MIC) was more than 50 µg/mL.

In the case of `COc1cc(NC(=O)c2cccc(C(C)C#N)c2)ccc1-n1cnc(Cl)c1` (centres undefined), the MIC was more than 50 µg/mL.

In turn, `COc1cc(NS(=O)(=O)c2ccc(Cl)cc2Cl)ccc1-n1cnc(Cl)c1` displayed an MIC of more than 50 µg/mL.

`COc1cc(NS(=O)(=O)Cc2cccc(C(F)(F)F)c2)ccc1-n1cnc(Cl)c1` yielded an MIC of more than 50 µg/mL.

In the case of `COc1cc(NS(=O)(=O)c2ccco2)ccc1-n1cnc(Cl)c1`, it took 25 µg/mL (≈ 70.7 µM) to inhibit growth (MIC).

`COc1cc(NS(=O)(=O)c2cc(F)cc(C(F)(F)F)c2)ccc1-n1cnc(Cl)c1`: 6.25 µg/mL (≈ 13.9 µM) was the least that counted as inhibitory (MIC).

With `COc1cc(NS(=O)(=O)c2ccc(C(F)(F)F)cc2)ccc1-n1cnc(Cl)c1`, the MIC came out at 6.25 µg/mL (≈ 14.5 µM).

The compound `COc1cc(NS(=O)(=O)c2cccc([N+](=O)[O-])c2Cl)ccc1-n1cnc(Cl)c1` came in with an MIC of 25 µg/mL (≈ 56.4 µM).

The compound `COc1cc(NS(=O)(=O)c2c(F)ccc(C(F)(F)F)c2Cl)ccc1-n1cnc(Cl)c1` showed a minimal inhibitory concentration (MIC) of 6.25 µg/mL (≈ 12.9 µM).

Turning to `COc1cc(F)c(S(=O)(=O)Nc2ccc(-n3cnc(Cl)c3)c(OC)c2)c(C(F)(F)F)c1`, the lowest concentration to inhibit growth (MIC) was 25 µg/mL (≈ 52.1 µM).

The compound `COc1cc(NS(=O)(=O)c2cccs2)ccc1-n1cnc(Cl)c1` had an MIC of more than 50 µg/mL.

`COc1cc(NC(=O)c2ccc(Cl)cc2Cl)ccc1-n1cnc(Cl)c1` displayed an MIC of 25 µg/mL (≈ 63 µM).

`COc1cc(NC(=O)Cc2cccc(C(F)(F)F)c2)ccc1-n1cnc(Cl)c1` came in with a minimum inhibitory concentration (MIC) of more than 50 µg/mL.

`COc1cc(NC(=O)c2ccco2)ccc1-n1cnc(Cl)c1` showed a minimum inhibitory concentration (MIC) of more than 50 µg/mL.

`COc1cc(NC(=O)c2cc(F)cc(C(F)(F)F)c2)ccc1-n1cnc(Cl)c1` had an MIC of more than 50 µg/mL.

The compound `COc1cc(NC(=O)c2ccc(C(F)(F)F)cc2)ccc1-n1cnc(Cl)c1` gave an MIC of more than 50 µg/mL.

As to `COc1cc(NC(=O)c2cccc([N+](=O)[O-])c2Cl)ccc1-n1cnc(Cl)c1`, the MIC was more than 50 µg/mL.

In the case of `COc1cc(NC(=O)c2c(F)ccc(C(F)(F)F)c2Cl)ccc1-n1cnc(Cl)c1`, the MIC was determined as 25 µg/mL (≈ 55.8 µM).

Regarding `COc1cc(F)c(C(=O)Nc2ccc(-n3cnc(Cl)c3)c(OC)c2)c(F)c1`, the MIC was more than 50 µg/mL.

`COc1cc(NC(=O)c2cccs2)ccc1-n1cnc(Cl)c1` had an MIC of more than 50 µg/mL.

In turn, `COc1cc(NC(=O)C2(c3ccc(Cl)cc3)CC2)ccc1-n1cnc(Cl)c1` came in with an MIC of 25 µg/mL (≈ 62.1 µM).

As to `NNC(=O)c1ccncc1` [ISONIAZID], it took 12.5 µg/mL (≈ 91.1 µM) to inhibit growth (MIC).

Consider `CO[C@H]1/C=C/O[C@@]2(C)Oc3c(C)c(O)c4c(O)c(c(/C=N/N5CCN(C)CC5)c(O)c4c3C2=O)NC(=O)/C(C)=C\C=C\[C@H](C)[C@H](O)[C@@H](C)[C@@H](O)[C@@H](C)[C@H](OC(C)=O)[C@@H]1C` [RIFAMPIN], for which the MIC stood at 25 µg/mL (≈ 30.4 µM).
